Laboratory results reported in ChEMBL document CHEMBL1909620, “The development of N-α-(2-carboxyl)benzoyl-N(5)-(2-fluoro-1-iminoethyl)-l-ornithine amide (o-F-amidine) and N-α-(2-carboxyl)benzoyl-N(5)-(2-chloro-1-iminoethyl)-l-ornithine amide (o-Cl-amidine) as second generation protein arginine deiminase (PAD) inhibitors” (J Med Chem, 2011).
Values belong to the compound of their own block, whether it stands above or below them. Activity calls are given as the source filed them. No cut-off for these calls is given here.

Assays:
[1] = molecular target: Protein-arginine deiminase type-4 (Homo sapiens, UniProt Q9UM07); test: Irreversible inhibition of PAD4 assessed as hydrolysis of benzoyl-L-arginine ethyl ester preincubated for 15 mins measured after 15 mins by fluorometric analysis
Protein-arginine deiminase type-4, sequence (Q9UM07 whole entry): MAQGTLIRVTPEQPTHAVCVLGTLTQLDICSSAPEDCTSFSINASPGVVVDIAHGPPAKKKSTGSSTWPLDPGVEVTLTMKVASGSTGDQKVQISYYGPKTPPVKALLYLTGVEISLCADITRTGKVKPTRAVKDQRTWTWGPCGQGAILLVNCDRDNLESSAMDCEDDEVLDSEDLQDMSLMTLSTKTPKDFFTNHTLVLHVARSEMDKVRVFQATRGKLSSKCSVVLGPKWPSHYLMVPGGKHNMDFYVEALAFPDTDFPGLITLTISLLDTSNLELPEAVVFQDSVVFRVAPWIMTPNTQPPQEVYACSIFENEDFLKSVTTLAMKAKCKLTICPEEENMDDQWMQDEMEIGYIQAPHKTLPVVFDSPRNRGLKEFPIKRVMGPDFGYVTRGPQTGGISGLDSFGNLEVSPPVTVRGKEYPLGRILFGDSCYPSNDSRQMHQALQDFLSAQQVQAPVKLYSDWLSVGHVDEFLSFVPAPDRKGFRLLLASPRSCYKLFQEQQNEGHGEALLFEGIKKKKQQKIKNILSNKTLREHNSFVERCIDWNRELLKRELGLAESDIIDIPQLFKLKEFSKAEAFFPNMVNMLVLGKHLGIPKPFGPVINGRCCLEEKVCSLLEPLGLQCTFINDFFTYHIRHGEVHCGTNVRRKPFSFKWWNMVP

[2] = molecular target: T1, Protein-arginine deiminase type-1 (Homo sapiens, UniProt Q9ULC6); test: Irreversible inhibition of PAD1 assessed as hydrolysis of benzoyl-L-arginine ethyl ester preincubated for 15 mins measured after 15 mins by fluorometric analysis
T1 sequence (Q9ULC6 whole entry): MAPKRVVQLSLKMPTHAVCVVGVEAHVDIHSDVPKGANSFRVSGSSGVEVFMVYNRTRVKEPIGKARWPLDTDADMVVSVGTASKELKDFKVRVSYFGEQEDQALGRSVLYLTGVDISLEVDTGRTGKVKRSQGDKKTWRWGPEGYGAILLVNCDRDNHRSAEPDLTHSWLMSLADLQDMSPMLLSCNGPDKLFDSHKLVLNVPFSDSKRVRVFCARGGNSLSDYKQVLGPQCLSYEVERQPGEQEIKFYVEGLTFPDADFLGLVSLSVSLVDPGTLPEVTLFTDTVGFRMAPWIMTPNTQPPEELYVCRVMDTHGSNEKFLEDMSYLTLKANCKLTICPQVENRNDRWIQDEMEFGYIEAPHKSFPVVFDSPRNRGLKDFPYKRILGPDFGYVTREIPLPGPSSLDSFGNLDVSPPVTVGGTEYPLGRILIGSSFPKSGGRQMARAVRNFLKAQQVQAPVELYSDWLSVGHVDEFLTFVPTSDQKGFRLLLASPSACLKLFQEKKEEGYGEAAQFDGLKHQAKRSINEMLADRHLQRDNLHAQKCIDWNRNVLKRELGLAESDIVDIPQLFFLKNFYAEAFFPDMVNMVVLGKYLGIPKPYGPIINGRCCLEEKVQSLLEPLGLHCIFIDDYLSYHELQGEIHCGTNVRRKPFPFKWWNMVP

[3] = molecular target: T2, Protein-arginine deiminase type-3 (Homo sapiens, UniProt Q9ULW8); test: Irreversible inhibition of PAD3 assessed as hydrolysis of benzoyl-L-arginine ethyl ester preincubated for 15 mins measured after 15 mins by fluorometric analysis
T2 sequence (Q9ULW8 whole entry): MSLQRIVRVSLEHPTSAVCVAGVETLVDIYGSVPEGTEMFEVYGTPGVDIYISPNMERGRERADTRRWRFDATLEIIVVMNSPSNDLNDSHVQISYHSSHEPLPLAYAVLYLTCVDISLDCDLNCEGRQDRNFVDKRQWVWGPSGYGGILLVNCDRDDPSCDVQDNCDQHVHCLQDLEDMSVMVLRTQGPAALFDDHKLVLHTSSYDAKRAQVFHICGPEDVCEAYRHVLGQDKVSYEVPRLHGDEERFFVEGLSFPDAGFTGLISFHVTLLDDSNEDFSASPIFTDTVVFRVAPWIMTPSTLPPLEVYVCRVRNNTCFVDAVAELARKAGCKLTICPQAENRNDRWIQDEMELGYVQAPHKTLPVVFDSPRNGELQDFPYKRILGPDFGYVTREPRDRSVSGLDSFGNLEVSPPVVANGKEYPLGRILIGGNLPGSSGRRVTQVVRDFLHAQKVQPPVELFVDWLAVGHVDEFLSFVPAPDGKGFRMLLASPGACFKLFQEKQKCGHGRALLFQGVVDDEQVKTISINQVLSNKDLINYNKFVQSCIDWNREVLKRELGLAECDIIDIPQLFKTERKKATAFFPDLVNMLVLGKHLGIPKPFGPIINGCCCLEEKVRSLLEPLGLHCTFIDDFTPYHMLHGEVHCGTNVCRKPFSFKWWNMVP

TK6 [4] = test: Induction of apoptosis in human TK6 cells assessed as viable cells at 50 ug/ml after 2 hrs by annexin V/propidium iodide staining method relative to control; assay type: functional; conditions: TK6, 2 h, read-out: Activity
Procedure, shortened: (§1)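 TK6 human lymphoblastoid cells kept in exponential suspension culture in RPMI 1640 with 10% heat-inactivated calf serum, penicillin/streptomycin and 2 mmol/L L-glutamine at 37 °C, 5% CO2. Serum was cut to 1% 12 h before dosing at 50 μg/ml for the stated times. Cells were stained with Annexin V/propidium iodide and analysed as quadrant scatterplots.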

TK6 [5] = test: Induction of apoptosis in human TK6 cells assessed as early apoptotic cells at 50 ug/ml after 2 hrs by annexin V/propidium iodide staining method relative to control; assay type: functional; procedure, shortened: as §1
TK6 [6] = test: Induction of apoptosis in human TK6 cells assessed as late apoptotic cells at 50 ug/ml after 2 hrs by annexin V/propidium iodide staining method relative to control; assay type: functional; procedure, shortened: as §1
TK6 [7] = test: Induction of apoptosis in human TK6 cells assessed as necrotic cells at 50 ug/ml after 2 hrs by annexin V/propidium iodide staining method relative to control; assay type: functional; procedure, shortened: as §1
TK6 [8] = test: Induction of apoptosis in human TK6 cells assessed as viable cells at 50 ug/ml after 4 hrs by annexin V/propidium iodide staining method relative to control; assay type: functional; conditions: TK6, 4 h, read-out: Activity; procedure, shortened: as §1
TK6 [9] = test: Induction of apoptosis in human TK6 cells assessed as early apoptotic cells at 50 ug/ml after 4 hrs by annexin V/propidium iodide staining method relative to control; assay type: functional
TK6 [10] = test: Induction of apoptosis in human TK6 cells assessed as late apoptotic cells at 50 ug/ml after 4 hrs by annexin V/propidium iodide staining method relative to control; assay type: functional; procedure, shortened: as §1
TK6 [11] = test: Induction of apoptosis in human TK6 cells assessed as necrotic cells at 50 ug/ml after 4 hrs by annexin V/propidium iodide staining method relative to control; assay type: functional; procedure, shortened: as §1
TK6 [12] = test: Induction of apoptosis in human TK6 cells assessed as viable cells at 50 ug/ml after 8 hrs by annexin V/propidium iodide staining method relative to control; assay type: functional; conditions: TK6, 8 h, read-out: Activity; procedure, shortened: as §1
TK6 [13] = test: Induction of apoptosis in human TK6 cells assessed as early apoptotic cells at 50 ug/ml after 8 hrs by annexin V/propidium iodide staining method relative to control; assay type: functional; procedure, shortened: as §1
TK6 [14] = test: Induction of apoptosis in human TK6 cells assessed as late apoptotic cells at 50 ug/ml after 8 hrs by annexin V/propidium iodide staining method relative to control; assay type: functional; procedure, shortened: as §1
TK6 [15] = test: Induction of apoptosis in human TK6 cells assessed as necrotic cells at 50 ug/ml after 8 hrs by annexin V/propidium iodide staining method relative to control relative to control; assay type: functional; procedure, shortened: as §1
TK6 [16] = test: Induction of apoptosis in human TK6 cells assessed as induction of PARP cleavage at 50 ug/ml measured up to 8 hrs by Western blotting; assay type: functional, cell-based
Procedure, shortened: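 TK6 cells were moved to 1% heat-inactivated calf serum RPMI 1640 12 h beforehand, then exposed to 50 μg/ml for time courses. PARP cleavage was detected by western blot with anti-PARP antibody, using GAPDH as loading control.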

HL-60 [17] = test: Cytotoxicity against human HL60 cells assessed as reduction in cell viability after 24 hrs by MTT assay relative to control; assay type: functional, cell-based; conditions: HL-60, 24 h
Procedure, shortened: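 HL60 cells grown in RPMI 1640 with 10% FBS and 1% penicillin-streptomycin at 37 °C, 5% CO2, used at 1 × 10^6 cells/mL. Compounds were added at 100 nM to 100 μM final and incubated 24 h. Viability was read by MTT-type assay as percent of control absorbance, with 1% Triton X-100 as the 100% kill control. Triplicates; EC50 from dose-response fit where possible.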

HL-60 [18] = test: Potentiation of doxorubicin-induced cytotoxicity against human HL60 cells assessed as reduction in cell viability at 0.1 to 1 uM after 24 hrs by MTT assay relative to control; assay type: functional
Procedure, shortened: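 HL60 cells (RPMI 1640, 10% FBS, 37 °C, 5% CO2) were exposed for 24 h to doxorubicin alone or together with inhibitor at fixed levels. Viability was read by MTT assay as percent of control absorbance, run in triplicate. Doxorubicin EC50 came from dose-response fits. Interaction was scored by the additive model: observed/expected ratio <0.8 synergistic, 0.8–1.2 additive.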

HL-60 [19] = test: Induction of human HL60 cell differentiation assessed as increase in PAD4 expression level after 24 hrs by Western blotting; assay type: functional, cell-based
HL-60 [20] = test: Induction of human HL60 cell differentiation assessed as increase in PAD4 expression level at 1 to 10 uM by Western blotting; assay type: functional, cell-based; conditions: TDE = time-dependent effect
[21] = molecular target: Protein-arginine deiminase type-2 (Homo sapiens, UniProt Q9Y2J8); test: Irreversible inhibition of PAD2 assessed as hydrolysis of benzoyl-L-arginine ethyl ester preincubated for 15 mins measured after 15 mins by fluorometric analysis
Protein-arginine deiminase type-2, sequence (Q9Y2J8 whole entry): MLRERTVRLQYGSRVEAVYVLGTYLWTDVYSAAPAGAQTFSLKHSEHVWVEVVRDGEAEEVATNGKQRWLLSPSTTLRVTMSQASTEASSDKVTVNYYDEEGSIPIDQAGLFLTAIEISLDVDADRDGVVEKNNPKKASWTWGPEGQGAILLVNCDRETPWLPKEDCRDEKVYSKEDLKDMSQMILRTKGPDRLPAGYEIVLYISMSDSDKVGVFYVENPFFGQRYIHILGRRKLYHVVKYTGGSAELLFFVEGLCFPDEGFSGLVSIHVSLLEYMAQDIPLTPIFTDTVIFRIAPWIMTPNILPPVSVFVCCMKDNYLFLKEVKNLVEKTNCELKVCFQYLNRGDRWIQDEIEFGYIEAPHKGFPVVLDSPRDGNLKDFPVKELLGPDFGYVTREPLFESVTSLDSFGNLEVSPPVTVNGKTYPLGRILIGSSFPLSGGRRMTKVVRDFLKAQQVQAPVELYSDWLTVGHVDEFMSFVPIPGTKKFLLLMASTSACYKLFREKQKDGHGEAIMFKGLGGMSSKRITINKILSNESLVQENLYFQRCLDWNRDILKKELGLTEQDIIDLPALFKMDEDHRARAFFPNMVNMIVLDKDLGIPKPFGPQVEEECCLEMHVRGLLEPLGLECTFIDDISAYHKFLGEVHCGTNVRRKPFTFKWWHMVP

HL-60 [22] = test: Induction of human HL60 cell differentiation assessed as increase in PAD4 expression level at 10 uM after 6 hrs by Western blotting; assay type: functional, cell-based
HL-60 [23] = test: Induction of human HL60 cell differentiation assessed as increase in PAD4 expression level at 1 uM after 12 hrs by Western blotting; assay type: functional, cell-based
HL-60 [24] = test: Induction of human HL60 cell differentiation assessed as increase in PAD4 expression level at 1 uM after 24 hrs by Western blotting; assay type: functional, cell-based

IC50 [1]: > 1000 µM
SMILES: N=C(CF)NCCCCNC(=O)c1ccccc1

IC50 [1]: 310 µM
SMILES: N=C(CF)Nc1ccc(C[C@H](NC(=O)c2ccccc2)C(N)=O)cc1

IC50 [1]: 2100 µM
SMILES: N=C(CF)Nc1cccc([C@H](NC(=O)c2ccccc2)C(N)=O)c1

IC50 [1]: 500 µM
SMILES: N=C(CF)NCCC[C@H](NS(=O)(=O)c1ccccc1)C(N)=O

IC50 [1]: > 1000 µM
SMILES: N=C(CF)NCc1ccc(C[C@H](NC(=O)c2ccccc2)C(N)=O)cc1

IC50 [1]: 310 µM
SMILES: N=C(CF)Nc1cccc(C[C@H](NC(=O)c2ccccc2)C(N)=O)c1

IC50 [21]: ≥ 50 µM
SMILES: N=C(CF)NCCC[C@H](NC(=O)c1ccccc1C(=O)O)C(N)=O.O=C(O)C(F)(F)F
viability at 50 µg/mL (TK6 [4]): 88% | Activity (TK6 [5]): 8.3% | Activity (TK6 [6]): 3.3% | Activity (TK6 [7]): 0.3% | viability at 50 µg/mL (TK6 [8]): 74.9% | Activity (TK6 [10]): 4.8% | Activity (TK6 [11]): 0.3% | viability at 50 µg/mL (TK6 [12]): 60.1% | Activity (TK6 [13]): 27.7% | Activity (TK6 [14]): 11.9% | Activity (TK6 [15]): 0.3% | Activity (TK6 [16]): Active | Activity (HL-60 [19]): Dose-dependent effect | Activity (HL-60 [20]): tde | Activity (HL-60 [22]): Active | Activity (HL-60 [23]): Active | Activity (HL-60 [24]): Active

Continued, compound first:

SMILES: N=C(CF)Nc1ccccc1
IC50 [1]: > 500 µM

SMILES: N=C(CF)NCCC[C@H](NC(=O)c1ccccc1)C(N)=O
IC50 [2]: 29 µM | Ki [2]: 110 µM | IC50 [3]: 367 µM | Ki [3]: 293 µM

SMILES: N=C(CCl)NCCC[C@H](NC(=O)c1ccccc1)C(N)=O.O=C(O)C(F)(F)F
viability at 50 µg/mL (TK6 [4]): 85.6% | Activity (TK6 [5]): 7.5% | Activity (TK6 [6]): 6.8% | Activity (TK6 [7]): 0.1% | viability at 50 µg/mL (TK6 [8]): 78.8% | Activity (TK6 [9]): 11.9% | Activity (TK6 [10]): 8.9% | Activity (TK6 [11]): 0.4% | viability at 50 µg/mL (TK6 [12]): 46.2% | Activity (TK6 [13]): 20.4% | Activity (TK6 [14]): 32.6% | Activity (TK6 [15]): 0.8% | Activity (TK6 [16]): Active

SMILES: N=C(N)CF
IC50 [1]: > 10000 µM

SMILES: COc1cccc2c1C(=O)c1c(O)c3c(c(O)c1C2=O)C[C@@](O)(C(=O)CO)C[C@@H]3O[C@H]1C[C@H](N)[C@H](O)[C@H](C)O1 [DOXORUBICIN]
EC50 (HL-60 [17]): 2.5 µM | fold change (FC) (HL-60 [18]): 6

SMILES: N=C(CF)NCCC[C@H](NC(=O)c1c[nH]cn1)C(N)=O
IC50 [1]: 230 µM

SMILES: CCCNC(=N)CF
IC50 [1]: > 1000 µM

SMILES: N=C(CF)NCc1ccccc1
IC50 [1]: > 1000 µM

SMILES: N=C(CCl)NCCC[C@H](NC(=O)c1ccccc1C(=O)O)C(N)=O
Activity (HL-60 [19]): Dose-dependent effect | Activity (HL-60 [20]): tde | Activity (HL-60 [22]): Active | Activity (HL-60 [23]): Active | Activity (HL-60 [24]): Active

SMILES: N=C(CF)NCCCCNS(=O)(=O)c1ccccc1
IC50 [1]: > 1000 µM
